Results of several laboratories.
Each line is one published result; the experiments were not run side by side.
RPS6KA3 C-terminal kinase domain: Ribosomal protein S6 kinase alpha-3, C-terminal kinase domain (RPS6KA3, Homo sapiens, UniProt P51812)
RPS6KA3: Ribosomal protein S6 kinase alpha-3 (RPS6KA3, Homo sapiens, UniProt P51812)
RPS6KA3 N-terminal kinase domain: Ribosomal protein S6 kinase alpha-3, N-terminal kinase domain (RPS6KA3, Homo sapiens, UniProt P51812)

CN1CCN(C(=O)c2ccc(NC(=O)Nc3ccc(N(C)c4ccnc(Nc5ccc(CS(C)(=O)=O)cc5)n4)cc3)cc2)CC1 — remaining binding (RPS6KA3 C-terminal kinase domain; binding, competition with immobilised ligand; 1 µM): 86%
CC(C)S(=O)(=O)c1ccc2nccc(Nc3ccc4sc(C5CCCC5)nc4c3)c2c1 — activity vs control (RPS6KA3; enzyme activity, inhibitor; 1 µM): 113%
Cc1cc(O)c(-c2ccc([C@@H](C)CN(C)C)cc2)c2c1[nH]c(=O)c1sccc12 — inhibition (RPS6KA3 C-terminal kinase domain; enzyme activity, inhibitor; 0.1 µM): -17.5%
COc1ccc2[nH]c3c4[nH]c5ccc(OC)cc5c4c4c(c3c2c1)C(=O)NC4=O — remaining binding (RPS6KA3 N-terminal kinase domain; binding, competition with immobilised ligand; 1 µM): 21%
N#Cc1ccc(NC(=O)Nc2ccccc2)cc1 — remaining binding (RPS6KA3 N-terminal kinase domain; cell-free assay, competition with immobilised ligand; 25 µM): 90%
CCCCC(=O)Nc1ccc(-c2ccc3ncn(CCC)c(=O)c3c2)cn1 — remaining binding (RPS6KA3 C-terminal kinase domain; binding, competition with immobilised ligand; 0.5 µM): 99%
C#Cc1cc(-c2cc(Nc3nc(N[C@@H](C)c4ccc(F)cn4)ncc3Cl)n[nH]2)ccc1C=O — inhibition (RPS6KA3; enzyme activity, inhibitor; 0.2 µM): 39.8%
COc1ccc2oc(-c3ccc4nc(N)oc4c3)c/c(=N\c3ccccc3NC(=O)CCN)c2c1 — remaining binding (RPS6KA3; binding; 1 µM): 98%
